ChEMBL document CHEMBL4665800, “Biased Agonism at Nociceptin/Orphanin FQ Receptors: A Structure Activity Study on N/OFQ(1-13)-NH” (J Med Chem, 2020)
Activity calls are given as the source filed them. The calls are words filed in the database; no cut-off is given here. Starred links: 1 amine or outer side, 2 acyl side, 3 side chain; linkers in the order of their positions; H or OH if unused. Positions of bridges follow the written chain, without caps; N, C: chain ends. Non-standard residues stand in square brackets, D forms with d. Residues, ends and D or L forms follow the SMILES beside them. Chains are numbered I, II in the order given. *: point of attachment. X1 = CCCCCCCCCCCCCCCC(=O)NCCCN1C(=O)CC(*)C1=O; X3 = N[C@@H](Cc1ccccc1)CN(CC(=O)[*:2])[*:1]; X2 = O=C1CC([*:1])C(=O)N1CCCC(=O)[*:2]

Experiments:
Format in all cases: cell-based
Mu-type opioid receptor [1] = biological target: T1, Mu-type opioid receptor (Homo sapiens, UniProt P35372); test: Agonist activity at MOP (unknown origin) expressed in SH-SY5Y cell membranes co-expressing Gbeta1-RGFP protein assessed as induction of G protein activation incubated for 15 mins by BRET assay
T1 sequence (P35372 whole entry): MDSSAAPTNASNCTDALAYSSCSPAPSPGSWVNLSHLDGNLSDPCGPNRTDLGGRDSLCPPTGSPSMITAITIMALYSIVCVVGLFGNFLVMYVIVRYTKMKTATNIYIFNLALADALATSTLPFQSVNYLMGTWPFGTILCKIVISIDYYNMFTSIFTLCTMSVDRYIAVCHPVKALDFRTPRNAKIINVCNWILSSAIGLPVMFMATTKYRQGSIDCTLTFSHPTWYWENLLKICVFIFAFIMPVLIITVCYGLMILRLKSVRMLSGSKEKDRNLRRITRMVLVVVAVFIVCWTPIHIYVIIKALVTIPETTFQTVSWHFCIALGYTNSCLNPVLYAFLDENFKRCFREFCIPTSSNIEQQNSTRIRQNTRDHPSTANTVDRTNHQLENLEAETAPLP

[2] = biological target: T2, Delta-type opioid receptor (Homo sapiens, UniProt P41143); test: Agonist activity at DOP (unknown origin) expressed in SH-SY5Y cell membranes co-expressing Gbeta1-RGFP protein assessed as induction of G protein activation incubated for 15 mins by BRET assay
T2 sequence (P41143 whole entry): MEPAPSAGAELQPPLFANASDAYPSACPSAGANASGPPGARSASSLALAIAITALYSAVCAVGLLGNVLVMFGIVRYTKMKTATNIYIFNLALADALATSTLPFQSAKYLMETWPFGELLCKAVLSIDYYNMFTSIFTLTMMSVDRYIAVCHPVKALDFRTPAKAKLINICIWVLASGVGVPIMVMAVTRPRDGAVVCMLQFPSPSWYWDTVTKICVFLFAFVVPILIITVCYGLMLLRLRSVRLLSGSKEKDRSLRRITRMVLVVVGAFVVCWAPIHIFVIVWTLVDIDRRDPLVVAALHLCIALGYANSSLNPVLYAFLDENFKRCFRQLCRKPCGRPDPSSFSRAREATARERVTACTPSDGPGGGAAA
Method in brief: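 Membranes (3 μg protein) from SH-SY5Y cells stably co-expressing delta-RLuc and Gβ1-RGFP, in DPBS. Ligands in PBS–BSA 0.01%, coelenterazine 5 μM final, room temperature. BRET ratio (RGFP 510 nm/RLuc 460 nm CPS minus vehicle) read 15 min after agonist. Efficacy relative to deltorphin A run on every plate; CR versus deltorphin A EC50. Five experiments in duplicate.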

[3] = biological target: T2, Delta-type opioid receptor; test: Agonist activity at DOP (unknown origin) expressed in SH-SY5Y cell membranes co-expressing beta-arrestin2-RGFP protein assessed as induction of beta-arrestin2 activation incubated for 15 mins by BRET assay
Method in brief: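 Whole SH-SY5Y cells stably co-expressing delta-RLuc and β-arrestin 2-RGFP, plated 24 h earlier (100,000 cells/well), in PBS with MgCl2 0.5 mM and CaCl2 0.9 mM. Coelenterazine 5 μM final added 15 min before reading. BRET ratio read 15 min after agonist at room temperature. Efficacy and CR relative to deltorphin A. Five experiments in duplicate.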

Mu-type opioid receptor [4] = biological target: T1, Mu-type opioid receptor; test: Agonist activity at MOP (unknown origin) expressed in SH-SY5Y cell membranes co-expressing beta-arrestin2-RGFP protein assessed as induction of beta-arrestin2 activation incubated for 15 mins by BRET assay
[5] = biological target: T2, Delta-type opioid receptor; test: (§1) Bias factor, selectivity for agonist activity at DOP (unknown origin) expressed in SH-SY5Y cell membranes co-expressing beta-arrestin2-RGFP protein assessed as induction of beta-arrestin2 activation to agonist activity at NOP (unknown origin) expressed in SH-SY5Y cell membranes co-expressing Gbeta1-RGFP protein assessed as induction of G protein activation
Method in brief: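 Concentration–response curves from delta G protein (membrane) and β-arrestin 2 (whole cell) BRET assays fitted to the Black–Leff operational model. Bias factor = Δlog(τ/KA) G protein minus Δlog(τ/KA) β-arrestin 2, with deltorphin A as the unbiased reference. Mean of at least five experiments, with 95% confidence limits.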

Nociceptin receptor [6] = biological target: T3, Nociceptin receptor (Homo sapiens, UniProt P41146); test: Agonist activity at NOP (unknown origin) expressed in HEK293 cell membranes co-expressing Gbeta1-RGFP protein assessed as induction of G protein activation incubated for 15 mins by BRET assay
T3 sequence (P41146 whole entry): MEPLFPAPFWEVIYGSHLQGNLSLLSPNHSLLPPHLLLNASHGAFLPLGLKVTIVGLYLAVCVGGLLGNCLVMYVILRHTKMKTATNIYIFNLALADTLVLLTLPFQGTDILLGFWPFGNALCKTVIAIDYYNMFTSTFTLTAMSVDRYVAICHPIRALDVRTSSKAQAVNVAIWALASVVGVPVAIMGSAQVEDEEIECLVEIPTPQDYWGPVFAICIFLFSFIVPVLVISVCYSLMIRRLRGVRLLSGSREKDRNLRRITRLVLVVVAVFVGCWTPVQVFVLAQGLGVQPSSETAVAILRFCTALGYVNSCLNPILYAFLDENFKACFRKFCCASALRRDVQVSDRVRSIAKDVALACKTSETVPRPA
Method in brief: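 Membranes (3 μg protein) from HEK293 cells stably co-expressing NOP-RLuc and Gβ1-RGFP, in DPBS. Coelenterazine 5 μM final; ligands in PBS–BSA 0.01%. BRET ratio (RGFP 510 nm / RLuc 460 nm) read 15 min after agonist, room temperature. Values are vehicle-subtracted stimulated BRET ratio. Mean of five experiments in duplicate.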

Nociceptin receptor [7] = biological target: T3, Nociceptin receptor; test: Agonist activity at NOP (unknown origin) […] assessed as induction of beta-arrestin2 activation incubated for 15 mins by BRET assay
Nociceptin receptor [8] = biological target: T3, Nociceptin receptor; test: Antagonist activity at NOP (unknown origin) expressed in HEK293 cell membranes co-expressing beta-arrestin2-RGFP protein assessed as reduction in N/OFQ(1-13)-NH2-induced induction of beta-arrestin2 activation pre-incubated for 15 mins before stimulation with N/OFQ(1-13)-NH2 for 15 mins by BRET assay; conditions: read-out: pA2 (converted)
Nociceptin receptor [9] = biological target: T3, Nociceptin receptor; test: Antagonist activity at NOP (unknown origin) expressed in HEK293 cell membranes co-expressing Gbeta1-RGFP protein assessed as reduction in N/OFQ(1-13)-NH2-induced induction of G protein activation pre-incubated for 15 mins before stimulation with N/OFQ(1-13)-NH2 for 15 mins by BRET assay; conditions: read-out: pA2 (converted)
Nociceptin receptor [10] = biological target: T3, Nociceptin receptor; test: as §1, with “NOP” for “DOP”, “HEK293” for “SH-SY5Y”
Method in brief: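 Concentration–response curves in the NOP G protein and β-arrestin 2 BRET assays were fitted to the Black–Leff operational model. Mean of at least five experiments with 95% confidence limits.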

| Compound | EC50 [2] [nM] | EC50 [3] [nM] | EC50 (Nociceptin receptor [6]) [nM] | EC50 (Nociceptin receptor [7]) [nM] | Selectivity Index (Nociceptin receptor [10]) | also measured |
| --- | --- | --- | --- | --- | --- | --- |
| CCCCCCCCCCCCCCCC(=O)NCCCN1C(=O)CC(SC[C@H](NC(=O)[C@H](CO)NC(=O)[C@@H]2CCCN2C(=O)[C@H](Cc2ccc(O)cc2)NC(=O)CNC(=O)[C@H](Cc2ccccc2)NC(=O)[C@@H](C)NC(=O)[C@@H](N)Cc2ccc(O)cc2)C(N)=O)C1=O (some centres not stated) | 58.9 | 617 |  |  |  | EC50 (Mu-type opioid receptor [1]): 1.45 nM; EC50 (Mu-type opioid receptor [4]): 11 nM |
| CCCCCCCCCCCCCCCC(=O)NCCCN1C(=O)CC(SC[C@H](NC(=O)[C@H](CC(C)C)NC(=O)[C@H](Cc2ccccc2)NC(=O)CNC(=O)CNC(=O)[C@@H](N)Cc2ccc(O)cc2)C(N)=O)C1=O (some centres not stated) (H-YGGFLC(X1)-NH2) | 8.13 | 132 |  |  |  | EC50 (Mu-type opioid receptor [1]): 4.07 nM; Selectivity ratio [5]: 1.7; EC50 (Mu-type opioid receptor [4]): 229 nM |
| CSCC[C@H](NC(=O)[C@H](CC(C)C)NC(=O)[C@H](Cc1c[nH]cn1)NC(=O)[C@H](Cc1ccccc1)NC(=O)[C@@H](CCSC)NC(=O)[C@@H](N)Cc1ccc(O)cc1)C(=O)N[C@@H](CC(=O)O)C(=O)O (H-Y[dM]FHLMD-OH) | 26.3 | 14.8 |  |  |  | Selectivity ratio [5]: 0 |
| CCCCCCCCCCCCCCCC(=O)NCCCN1C(=O)CC(SC[C@H](NC(=O)[C@H](CC(=O)O)NC(=O)[C@H](CCSC)NC(=O)[C@H](CC(C)C)NC(=O)[C@H](Cc2c[nH]cn2)NC(=O)[C@H](Cc2ccccc2)NC(=O)[C@@H](CCSC)NC(=O)[C@@H](N)Cc2ccc(O)cc2)C(N)=O)C1=O (some centres not stated) (H-Y[dM]FHLMDC(X1)-NH2) | 2.04 | 22.4 |  |  |  | EC50 (Mu-type opioid receptor [1]): 51.3 nM; Selectivity ratio [5]: 1.06; EC50 (Mu-type opioid receptor [4]): 38 nM |
| C[C@H](NC(=O)CNC(=O)[C@@H](NC(=O)[C@H](Cc1ccccc1)NC(=O)CNC(=O)CNC[C@@H](N)Cc1ccccc1)[C@@H](C)O)C(=O)N[C@@H](CCCN=C(N)N)C(=O)N[C@@H](CCCCN)C(=O)N[C@@H](CO)C(=O)N[C@@H](C)C(=O)N[C@@H](CCCN=C(N)N)C(=O)N[C@@H](CCCCN)C(N)=O (H-[X3]GFTGARKSARK-NH2) |  |  | 8.91 |  |  | pEC50 (Nociceptin receptor [7]; HEK293): inactive; Kb (Nociceptin receptor [8]): 14.8 nM; Kb (Nociceptin receptor [9]): 5.89 nM |
| C[C@H](NC(=O)CNC(=O)[C@@H](NC(=O)[C@H](Cc1ccccc1)NC(=O)CNC(=O)CNC(=O)[C@@H](N)Cc1ccccc1)[C@@H](C)O)C(=O)N[C@@H](CCCNC(=N)N)C(=O)N[C@@H](CCCCN)C(=O)N[C@@H](CO)C(=O)N[C@@H](C)C(=O)N[C@@H](CCCNC(=N)N)C(=O)N[C@@H](CCCCN)C(=O)N[C@@H](CSC1CC(=O)N(CCCC(=O)NCC(=O)N[C@@H](CC(=O)O)C(=O)NCC(=O)N[C@@H](CC(=O)O)C(=O)NCC(=O)N[C@@H](CC(=O)O)C(=O)NCC(=O)N[C@@H](CC(=O)O)C(=O)NCC(=O)N[C@@H](CC(=O)O)C(=O)NCC(=O)N[C@@H](CC(=O)O)C(N)=O)C1=O)C(N)=O (some centres not stated) (I: H-FGGFTGARKSARKC-NH2 / II: GDGDGDGDGDGD-NH2; linker I:14-II:N via X2) |  |  | 17.8 | 49 | 0.81 |  |
| C[C@H](NC(=O)CNC(=O)[C@@H](NC(=O)[C@H](Cc1ccccc1)NC(=O)CNC(=O)CNC(=O)[C@@H](N)Cc1ccccc1)[C@@H](C)O)C(=O)N[C@@H](CCCNC(=N)N)C(=O)N[C@@H](CCCCN)C(=O)N[C@@H](CO)C(=O)N[C@@H](C)C(=O)N[C@@H](CCCNC(=N)N)C(=O)N[C@@H](CCCCN)C(=O)N[C@@H](CSC1CC(=O)N(CCCC(=O)NCC(=O)N[C@@H](Cc2cnc[nH]2)C(=O)NCC(=O)N[C@@H](Cc2cnc[nH]2)C(=O)NCC(=O)N[C@@H](Cc2cnc[nH]2)C(=O)NCC(=O)N[C@@H](Cc2cnc[nH]2)C(=O)NCC(=O)N[C@@H](Cc2cnc[nH]2)C(=O)NCC(=O)N[C@@H](Cc2cnc[nH]2)C(N)=O)C1=O)C(N)=O (some centres not stated) (I: H-FGGFTGARKSARKC-NH2 / II: GHGHGHGHGHGH-NH2; linker I:14-II:N via X2) |  |  | 4.27 | 12.6 | 0.17 |  |
| C[C@H](NC(=O)CNC(=O)[C@@H](NC(=O)[C@H](Cc1ccccc1)NC(=O)CNC(=O)CNC(=O)[C@@H](N)Cc1ccccc1)[C@@H](C)O)C(=O)N[C@@H](CCCNC(=N)N)C(=O)N[C@@H](CCCCN)C(=O)N[C@@H](CO)C(=O)N[C@@H](C)C(=O)N[C@@H](CCCNC(=N)N)C(=O)N[C@@H](CCCCN)C(=O)N[C@@H](CSC1CC(=O)N(CCCC(=O)NCC(=O)N[C@@H](CCCCN)C(=O)NCC(=O)N[C@@H](CCCCN)C(=O)NCC(=O)N[C@@H](CCCCN)C(=O)NCC(=O)N[C@@H](CCCCN)C(=O)NCC(=O)N[C@@H](CCCCN)C(=O)NCC(=O)N[C@@H](CCCCN)C(N)=O)C1=O)C(N)=O (some centres not stated) (I: H-FGGFTGARKSARKC-NH2 / II: GKGKGKGKGKGK-NH2; linker I:14-II:N via X2) |  |  | 1.1 | 14.5 | 1.11 |  |
| H-FGAFTGARKSARK-NH2 |  |  | 13.2 | 28.8 | -0.21 |  |
| H-FGGFAGARKSARK-NH2 |  |  | 75.9 | 741 | 0.4 |  |
| H-FGGFTAARKSARK-NH2 |  |  | 21.9 | 79.4 | 0.04 |  |
| H-FGGFVGARKSARK-NH2 |  |  | 11.5 | 41.7 | 0.09 |  |
